Measurements taken from PMC7224986 (Journal of medicinal chemistry, 2016).

Tests used:
[1] = tested on: T. gondii parasites; assay: Invasion inhibition assay of T. gondii into host fibroblast cells; format: cell-based, Toxoplasma gondii
In short: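 Type I RH strain, clone 2F, expressing E. coli β-galactosidase. Compound came from a 10 mM DMSO stock diluted in medium with 1% DMSO, which was also the vehicle control. Parasites were preincubated with compound for 20 min at room temperature. Then 5 × 10^2 parasites/well were added to confluent human foreskin fibroblasts in DMEM/10% FBS, centrifuged ~300g for 5 min, and cultured at 37°C, 5% CO2. EC50 from a variable-slope sigmoidal fit; three experiments, each in triplicate.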

[2] = molecular target: mammalian actin (Oryctolagus cuniculus, UniProt P68135); assay: Pyrene fluorescence actin polymerization assay; format: biochemical; details: for inhibition at 10 µM: read-out: Inhibition of mammalian actin polymerization at 10 μM; for inhibition at 100 µM: read-out: Inhibition of mammalian actin polymerization at 100 μM; for Inhibition of mammalian actin polymerization at 10 μM: 10 μM compound
In short: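 Actin was 5% pyrene-labelled, held in Ca buffer G (2 mM Tris pH 8, 0.2 mM ATP). It was converted to the Mg2+ form (final 1 mM EGTA, 0.1 mM MgCl2) for 2 min at room temperature. Actin at 2.5 μM final was preincubated 1 min with compound in DMSO; latrunculin B was the positive control. Polymerisation was started with KCl 50 mM, imidazole 10 mM pH 7, MgCl2 1 mM, EGTA 1 mM. Pyrene fluorescence (ex 365/em 407 nm) was read every 15 s for 90 min, in triplicate.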

Row | Structure (SMILES) | inhibition at 10 µM [2] | inhibition at 100 µM [2] | also measured
1 | CCCCC(=O)OC1CCOC(OC)([C@@H]2CSC(=O)N2Cc2ccc(OC)cc2)C1 (stereo partly drawn) [Compound 10, 2-Methoxy-2-((R)-3-(4-methoxybenzyl)-2-oxothiazolidin-4-yl)tetrahydro-2H-pyran-4-yl pentanoate] | – | – | activity against T. gondii (in words) [1]: inactive
2 | COc1ccc(CN2C(=O)SC[C@H]2C2(OC)CC(OC(=O)C3CCCC3)CCO2)cc1 (stereo partly drawn) [Compound 11, 2-Methoxy-2-((R)-3-(4-methoxybenzyl)-2-oxothiazolidin-4-yl)tetrahydro-2H-pyran-4-yl cyclopentanecarboxylate] | – | – | activity against T. gondii (in words) [1]: inactive
3 | COc1ccc(CN2C(=O)SC[C@H]2C2(OC)CC(OC(=O)c3ccccc3I)CCO2)cc1 (stereo partly shown) [Compound 14, 2-Methoxy-2-(3-(4-methoxybenzyl)-2-oxothiazolidin-4-yl)tetrahydro-2H-pyran-4-yl 2-iodobenzoate] | < 10% | < 10% | –
4 | COc1ccc(CN2C(=O)SC[C@H]2C2(OC)CC(OC(=O)c3ccccc3-c3cccs3)CCO2)cc1 (stereo partly drawn) [Compound 15, 2-Methoxy-2-((R)-3-(4-methoxybenzyl)-2-oxothiazolidin-4-yl)tetrahydro-2H-pyran-4-yl 2-(thiophen-2-yl)benzoate] | < 10% | < 10% | –
5 | COc1ccc(CN2C(=O)SC[C@H]2C2(OC)CC(OC(=O)c3ccccc3C3=CCCCC3)CCO2)cc1 (stereo partly drawn) [Compound 16, 2-Methoxy-2-((R)-3-(4-methoxybenzyl)-2-oxothiazolidin-4-yl)tetrahydro-2H-pyran-4-yl 2',3',4',5'-tetrahydro-[1,1'-biphenyl]-2-carboxylate] | < 10% | < 10% | –
6 | COc1ccc(CN2C(=O)SC[C@H]2C2(OC)CC(OC(=O)c3ccccc3-c3cccc4ccccc34)CCO2)cc1 (stereo partly drawn) [Compound 17, 2-Methoxy-2-((R)-3-(4-methoxybenzyl)-2-oxothiazolidin-4-yl)tetrahydro-2H-pyran-4-yl 2-(naphthalen-1-yl)benzoate] | < 10% | < 10% | –
7 | C/C1=C/C(=O)O[C@@H]2C[C@@H](CC[C@H](C)/C=C\CC1)O[C@@](O)([C@@H]1CSC(=O)N1)C2 [Latrunculin B, latrunculin B, reference compound] | – | – | Inhibition of mammalian actin polymerization at 10 μM ([2]; 2.5 μM actin, pyrene fluorescence): 100%; Inhibition of mammalian actin polymerization at 10 μM ([2]; 2.5 μM actin, pyrene fluorescence, listed as latrunculin B): 100%; Inhibition of mammalian actin polymerization at 100 μM ([2]; 100 μM compound, 2.5 μM actin, pyrene fluorescence): 100%
